Results reported in ChEMBL document CHEMBL2176974, “A bactericidal guanidinomethyl biaryl that alters the dynamics of bacterial FtsZ polymerization” (J Med Chem, 2012).
≈ marks a conversion by molar mass, not a printed value. Calls of active or inactive are those of the source. The rule behind the calls is not given here.

Key:
[1] = test system: Staphylococcus aureus; test: Potency index, ratio of erythromycin to compound bactericidal effect in methicillin-sensitive Staphylococcus aureus 8325-4 at 8 times MIC by time kill study; type: functional
[2] = test system: Staphylococcus aureus; test: Potency index, ratio of vancomycin to compound bactericidal effect in methicillin-sensitive Staphylococcus aureus 8325-4 at 8 times MIC by time kill study; type: functional
[3] = test system: Streptococcus agalactiae; test: Antimicrobial activity against Streptococcus agalactiae Strep B ATCC 12386 incubated for 24 hrs by broth microdilution method; type: functional; details: Strep B ATCC 12386, 24 h
Outline: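 CLSI broth microdilution. Log-phase bacteria at 10⁵ CFU/mL were exposed to 2-fold serial dilutions (64 to 0.016 μg/mL) in cation-adjusted Mueller-Hinton broth, 5% defibrinated sheep blood added for Streptococcus. Incubated aerobically 24 h at 37 °C. Growth read as OD600; MIC taken as the lowest concentration giving 90% growth inhibition.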

[4] = test system: Enterococcus faecalis; test: microbe, parasite or virus in culture; type: functional; details: ATCC 51575, 24 h
[5] = test system: Staphylococcus aureus; test: Antimicrobial activity against methicillin-resistant Staphylococcus aureus Mu3 incubated for 24 hrs by broth microdilution method; type: functional; details: Mu3, 24 h
[6] = molecular target: Cell division protein FtsZ (Staphylococcus aureus, UniProt P0A031, G196A); test: Binding affinity to Staphylococcus aureus FtsZ G196A mutant expressed in Escherichia coli BL21 (DE3) at 25 degC by fluorescence anisotropy assay
[7] = molecular target: Cell division protein FtsZ (Staphylococcus aureus, UniProt P0A031, I228R); test: Binding affinity to Staphylococcus aureus FtsZ I228R mutant expressed in Escherichia coli BL21 (DE3) at 25 degC by fluorescence anisotropy assay
Outline: (§1)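 Purified SaFtsZ mutant protein (0–25 μM) mixed with 5 μM compound in 50 mM Tris·HCl pH 7.4, 50 mM KCl, 2 mM magnesium acetate. After 5 min at 25 °C, steady-state fluorescence anisotropy read at excitation 245 / emission 318 nm, G-factor corrected, triplicate. Kd from nonlinear least-squares fit.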

[8] = molecular target: Cell division protein FtsZ (Staphylococcus aureus, UniProt P0A031, E185A); test: Binding affinity to Staphylococcus aureus FtsZ E185A mutant expressed in Escherichia coli BL21 (DE3) at 25 degC by fluorescence anisotropy assay; outline: as §1
[9] = test system: Enterococcus faecalis; test: Binding affinity to Enterococcus faecalis FtsZ at 40 um by fluorescence anisotropy BoGTPgammaS competition assay
Outline: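 Competition with fluorescent BoGTPγS. BoGTPγS (1 μM final) was mixed with 5 μM FtsZ and compound or unlabeled GTP at 0–40 μM. Buffer was 50 mM Tris·HCl pH 7.4, 50 mM KCl, 2 mM magnesium acetate. After 5 min at 25 °C, anisotropy was read at excitation 488 nm and emission 510 nm, in triplicate and averaged.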

[10] = molecular target: T1, Cell division protein FtsZ (Staphylococcus aureus) (UniProt P0A031); test: Binding affinity to Staphylococcus aureus FtsZ expressed in Escherichia coli BL21 (DE3) at 40 uM by fluorescence anisotropy BoGTPgammaS competition assay
T1 sequence (whole entry): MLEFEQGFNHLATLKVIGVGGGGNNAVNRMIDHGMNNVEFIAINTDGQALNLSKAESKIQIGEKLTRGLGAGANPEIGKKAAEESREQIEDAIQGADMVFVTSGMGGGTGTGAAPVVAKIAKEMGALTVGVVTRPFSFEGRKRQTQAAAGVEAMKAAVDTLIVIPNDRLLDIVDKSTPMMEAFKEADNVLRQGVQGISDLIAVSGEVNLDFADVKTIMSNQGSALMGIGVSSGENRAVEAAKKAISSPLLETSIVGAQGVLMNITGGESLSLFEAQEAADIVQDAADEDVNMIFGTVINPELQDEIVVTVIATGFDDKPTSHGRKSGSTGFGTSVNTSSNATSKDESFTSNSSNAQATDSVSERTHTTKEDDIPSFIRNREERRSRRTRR
Outline: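 Competition: 1 μM BODIPY-GTPγS with 0 or 5 μM SaFtsZ and compound at 0–40 μM in 50 mM Tris·HCl pH 7.4, 50 mM KCl, 2 mM magnesium acetate. After 5 min at 25 °C, anisotropy read at excitation 488 / emission 510 nm, 4 nm bandwidths, triplicate. Unlabeled GTP used as the positive control.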

[11] = test system: Enterococcus faecalis; test: Stimulation of Enterococcus faecalis FtsZ self-polymerization by microtiter plate-based light scattering assay
[12] = Selectivity index, ratio of Kd for Enterococcus faecalis FtsZ to Kd for Staphylococcus aureus FtsZ
Outline: (§2)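 Buffer was 50 mM Tris·HCl pH 7.4, 50 mM KCl, 2 mM magnesium acetate. Kd came from nonlinear least-squares fits, and the index is the ratio of the two Kd values.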

[13] = Selectivity index, ratio of Kd for Enterococcus faecalis FtsZ to Kd for Escherichia coli FtsZ; outline: as §2
[14] = test system: Staphylococcus aureus; test: Bactericidal activity against methicillin-sensitive Staphylococcus aureus 8325-4 at 8 times MIC measured 2 hrs post dose for 24 hrs assessed as log reduction in bacterial CFU by time kill study; type: functional
Outline: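 Exponentially growing S. aureus 8325-4 was diluted in CAMH broth to 10⁵–10⁶ CFU/mL. […] Samples taken at 2, 4 and 6 h were pelleted or diluted, then plated on TSA. Colonies were counted after 24 h at 37 °C. Points are the mean of two independent measurements.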

## CC(C)(C)c1ccc(-c2cccc(CNC(=N)N)c2)cc1
[1]
  Ratio: >1000
[2]
  Ratio: 100
[3]
  MIC: 16 µg/mL (≈ 56.9 µM)
[4]
  MIC: 4 µg/mL (≈ 14.2 µM)
[5]
  MIC: 1 µg/mL (≈ 3.55 µM)
[6]
  Kd: 5 µM
[7]
  Kd: 32.9 µM
[8]
  Kd: 38.3 µM
[9]
  Activity: inactive
[10]
  Activity: inactive
[11]
  Activity: Dose-dependent effect
[12]
  Ratio: 6
[13]
  Ratio: 6
[14]
  FC: 3
